Measured values from ChEMBL document CHEMBL1149444, “Discovery of imidazo[1,2-b][1,2,4]triazines as GABA(A) alpha2/3 subtype selective agonists for the treatment of anxiety” (J Med Chem, 2006).
Activity calls are given as the source filed them. The rule behind the calls is not given here.

What was measured:
[1] = Half life in dog at 1 mg/kg, iv or 1 mg/kg, po; type: ADME, organism-based, Canis lupus familiaris; conditions: in vivo
Outline: (§1)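 Pharmacokinetics in rat, dog or rhesus after 1 mg/kg iv and 1 mg/kg po dosing. Plasma clearance (mL/min/kg), half-life (h), volume of distribution (L/kg) and oral bioavailability (%) were derived.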

[2] = Half life in rhesus at 1 mg/kg, iv or 1 mg/kg, po; type: ADME, organism-based, Macaca mulatta; conditions: rhesus monkey, in vivo; outline: as §1
Squirrel monkey = assay: Anxiolytic effect in squirrel monkey conditioned emotional response test at 0.3 mg/kg, po; type: functional, organism-based; set-up: dose 0.3 mg/kg; conditions: Saimiri sciureus
Outline: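 Squirrel monkeys dosed po in 0.5% methyl cellulose vehicle. Anxiolysis was read as reversal of the suppression of lever pressing caused by a light cue signalling possible electric shock. Sedation was read as the rate of lever pressing for fruit juice reward on an RPI30 schedule. n = 10-11 per group, p < 0.05 versus vehicle.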

[3] = Oral bioavailability in rat at 1 mg/kg, iv or 1 mg/kg, po; type: ADME, organism-based; conditions: in vivo; outline: as §1
[4] = target: GABA-A receptor; alpha-5/beta-3/gamma-2 (Homo sapiens) (UniProt P18507+P28472+P31644); assay: Efficacy against recombinant human GABAA alpha-5 receptor plus beta3gamma2 expressed in L(tk-) cells by whole cell patch clamp method relative to chlordiazepoxide; type: functional, cell-based
Outline: (§2)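 Whole-cell patch clamp on L(tk-) cells stably expressing human alpha subunit plus beta3gamma2. GABA applied at an EC20-equivalent concentration. Modulation of that current measured across increasing test-compound concentrations. Efficacy is expressed relative to the maximal response to the full agonist chlordiazepoxide, set at 1.00.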

[5] = target: GABA-A receptor; alpha-2/beta-3/gamma-2 (Homo sapiens) (UniProt P18507+P28472+P47869); assay: Efficacy against recombinant human GABAA alpha2 receptor plus beta3gamma2 expressed in L(tk-) cells by whole cell patch clamp method relative to chlordiazepoxide; type: functional, cell-based; outline: as §2
[6] = target: GABA-A receptor; anion channel (Rattus norvegicus) (UniProt O09028+P15431+P18506+P18508+P19969+P20236+P23574+P23576+P28471+P28473+P30191+P62813+P63079+P63138+Q91ZM7+Q9ES14); assay: Receptor occupancy by displacement of [3H]Ro 15-1788 binding from central Benzodiazepine receptor in rat at 0.3 mg/kg, po; type: organism-based; set-up: dose 0.3 mg/kg
Outline: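 Central benzodiazepine receptor occupancy in rat after oral dosing, measured by displacement of [3H]Ro15-1788 binding. Plasma concentration was measured at the dose giving 50% occupancy.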

CC(C)(O)c1cnn2c(-c3ccc(F)c(-c4c(F)cccc4C#N)c3)cnc2n1
half-life [1]: 390 min | half-life [2]: 294 min | Activity (Squirrel monkey): Active | bioavailability [3]: 77% | Efficacy [4]: 0.37% | Efficacy [5]: 0.38% | Activity [6]: 50%
